Inconclusive results are not listed. Activity calls are given as the source filed them.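 Rule for the calls, unless noted: active = viability at or below 27.92% in each of two runs, the all-compound median minus 4 SD; inconclusive = no clear call, values can overlap the other calls; inactive = the rest.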
Key:
[1] = OD615 S. cerevisiae growth inhibition, permissive medium, pilot counter-assay, permissive growth control for S. cerevisiae lifespan shortening project (AID 705;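 active = growth inhibition above 25% in both replicates, a cutoff set 3 SD above the mean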); details: OD615, 24 h, at 10 µM, hits give high values
In short: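 assay system = Saccharomyces cerevisiae strain carrying genetically modified DeaD replicative-lifespan system | medium = SC raffinose/galactose permissive medium | dosing = 10 µM single dose, 0.25% DMSO | schedule = 24 h compound exposure at 30 °C after 4 h pre-growth | measured by = OD at 615 nm | read-out basis = growth inhibition from lowered OD615 after 24 h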

[2] = Restrictive medium S. cerevisiae growth inhibition, OD615, pilot screen of yeast lifespan reduction project, restrictive growth control (AID 706;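 active = growth inhibition above a set limit, 3 SD over mean compound inhibition, in both replicates, cut at about 43% in these data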;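 note: modified DeaD lifespan yeast strain shifted to restrictive glucose medium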); details: OD615, 48 h, at 10 µM, hits give high values
In short: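 Buffer or medium: CSMM-D glucose medium. Material: genetically modified Saccharomyces cerevisiae, DeaD replicative lifespan assay strain. Times: 48 h compound exposure at 30 °C. Measured by: optical density at 615 nm.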

[3] = viability gain of MRP-1-high H69AR cells under doxorubicin, pilot screen, MRP-1 activator project, CellTiter-Glo, duplicate (AID 807;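 active = viability increase at or above a cutoff of the median across tested compounds plus 3 SD, cut at about 8.5% in these data, passing the limit was not always enough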;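 note: compound pretreatment 18-22 h then 72 h combined with doxorubicin; 0% = doxorubicin alone and 100% = vehicle without doxorubicin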); details: H69AR viability with doxorubicin, CellTiter-Glo luminescence; at 10 µM; hits give high values
[4] = growth suppression of beta-catenin knockout HCT116, pilot screen, human colon tumor cells (AID 823;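 active = cell viability at or below a set limit in both duplicate runs, the limit being the all-compound median minus 4 SD, cut at about 23% in these data, passing the limit was not always enough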;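 note: 0% = wells killed by 20 µM Hyamine and 100% = untreated DMSO cell wells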); details: CellTiter-Glo, 60 h, at 10 µM, hits give low values
[5] = growth suppression of PTEN-deleted HCT116, pilot screen, cell-based, HCT116 clonal line, CellTiter-Glo (AID 824); details: 60 h, at 10 µM, hits give low values;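 note: 0% = 20 µM Hyamine control and 100% = vehicle cell control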
[6] = inhibitors of the yeast RAM network, pilot screen, dse1pr::URA3 reporter, 5-FOA selection (AID 869;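 active = inhibition over a set limit, the all-compound mean plus 3 SD, in both replicate runs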;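 note: 0% = DMSO wells with no growth and 100% = 10 µM 1-NA-PP1 with full growth; RAM network block rescues cells from 5-FOA so hits raise OD615 growth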); details: S. cerevisiae dse1pr::URA3 5-FOA growth, OD615, 2 d; at 10 µM; hits give high values; strain carries analog-sensitive mutant Cbk1 kinase
[7] = RAM signaling pathway blockade in yeast – S. cerevisiae, Pdr1DBD-CYC8 efflux-inhibited sensitized strain, primary screen (AID 1298;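 active = RAM network inhibition above 8.4% in each of two replicates, 3 SD over the compound average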;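 note: 0% = DMSO untreated cells without growth and 100% = 10 µM 1-NA-PP1 full growth; higher means more yeast growth rescued from 5-FOA killing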); details: S. cerevisiae cbk1-as DSE1-URA3 strain, 5-FOA growth OD615, 2 d; at 50 µM; hits give high values

COc1ccc(NC(=O)C2CCN(S(=O)(=O)c3ccc(OC)c(OC)c3)CC2)c(OC)c1
inactive: growth inhibition [1] -1.19% | growth inhibition [2] 4.12% | viability increase [3] -0.83% | viability [4] 94.7% | viability [5] 88.6% | inhibition [6] 1% | RAM network inhibition [7] 1.41%

C=C(C)Cn1c(NCCC)nc2c1c(=O)n(C)c(=O)n2C
inactive: growth inhibition [1] -9.8% | growth inhibition [2] -3.75% | viability increase [3] -0.51% | viability [4] 98% | viability [5] 95.2% | inhibition [6] 2.74% | RAM network inhibition [7] 1.36%

COc1cccc(C2NC(=O)NC(C)=C2C(=O)Nc2ccc(C)cc2)c1OC (stereo not drawn)
inactive: growth inhibition [1] -1.23% | growth inhibition [2] -4.83% | viability increase [3] 0.13% | viability [4] 98.5% | viability [5] 99.7% | inhibition [6] 0.455% | RAM network inhibition [7] 6.12%

CCOc1ccc(N(CC(=O)Nc2ccc3c(c2)OCCO3)S(=O)(=O)c2c(C)noc2C)cc1
inactive: growth inhibition [1] -6.29% | growth inhibition [2] -0.165% | viability increase [3] -3.41% | viability [4] 81.6% | viability [5] 87% | inhibition [6] 3.58% | RAM network inhibition [7] 4.67%

CCCCS(=O)CC(COc1ccc(Cl)cc1)OC(=O)c1ccccc1 (stereo not drawn)
inactive: growth inhibition [1] -11.8% | growth inhibition [2] -9.18% | viability increase [3] 3.23% | viability [4] 76.1% | viability [5] 86.2% | inhibition [6] 0.42% | RAM network inhibition [7] 5.86%

CCCCN(CC)CCNC(=O)c1cc2c(=O)n(C)c3ccccc3c2n1C
inactive: growth inhibition [1] 2.65% | growth inhibition [2] -6.07% | viability increase [3] -5.86% | viability [4] 49% | viability [5] 48.6% | inhibition [6] 0.8% | RAM network inhibition [7] 0.41%

CCCn1c(CN2CCCCC2CC)nc2c1c(=O)n(C)c(=O)n2C (stereo not drawn)
inactive: growth inhibition [1] -3.98% | growth inhibition [2] -17.3% | viability increase [3] 0.61% | viability [4] 93.9% | viability [5] 90.4% | inhibition [6] 0.045% | RAM network inhibition [7] 4.81%

COc1cccc(-c2nc(CS(=O)(=O)CC(=O)NCc3ccccc3OC)c(C)o2)c1
inactive: growth inhibition [1] 5.72% | growth inhibition [2] 2.59% | viability increase [3] -1.62% | viability [4] 95.9% | viability [5] 89.1% | inhibition [6] 1.55% | RAM network inhibition [7] 3.2%

N#CCCCSc1nnc(-c2ccc(Cl)cc2)n1-c1ccccc1
inactive: growth inhibition [1] -4.58% | growth inhibition [2] 9.62% | viability increase [3] -3.58% | viability [4] 83% | viability [5] 93% | inhibition [6] 1.34% | RAM network inhibition [7] 4.2%

Cn1nnnc1SCC(=O)Nc1ccc(N2CCOCC2)cc1
inactive: growth inhibition [1] -4.58% | growth inhibition [2] 7.83% | viability increase [3] -1.01% | viability [4] 95.8% | viability [5] 97.5% | inhibition [6] 0.97% | RAM network inhibition [7] 0.68%

COc1ccccc1-c1nnc(NC(=O)c2ccccc2F)o1
inactive: growth inhibition [1] -16.6% | growth inhibition [2] -17.1% | viability increase [3] -5.55% | viability [4] 88.3% | viability [5] 89.7% | inhibition [6] 1.22% | RAM network inhibition [7] 0.16%

Cn1c(C(=O)N2CCN(C3CCCCC3)CC2)cc2c(=O)n(C)c3ccccc3c21
inactive: growth inhibition [1] -0.185% | growth inhibition [2] 4.76% | viability increase [3] -1.32% | viability [4] 105% | viability [5] 101% | inhibition [6] 1.2% | RAM network inhibition [7] 0.21%

CN(C)c1nc(-c2ccccc2)c2cnn(Cc3ccccc3)c2n1
inactive: growth inhibition [1] -12.5% | growth inhibition [2] -3.25% | viability increase [3] -4.48% | viability [4] 83.8% | viability [5] 75.9% | inhibition [6] 1.59% | RAM network inhibition [7] 6.82%

CCCCSc1nnc(C)c(=O)[nH]1
inactive: growth inhibition [1] -8.76% | growth inhibition [2] -12.2% | viability increase [3] -0.85% | viability [4] 97.6% | viability [5] 102% | inhibition [6] 1.26% | RAM network inhibition [7] 7.32%

CCCCN(C)Cc1c(C)[nH]c2ccc(OCC)cc2c1=O
inactive: growth inhibition [1] -11.7% | growth inhibition [2] -20% | viability increase [3] -0.94% | viability [4] 93.6% | viability [5] 97.9% | inhibition [6] 1.4% | RAM network inhibition [7] 4.04%

COc1ccc(Cc2nnc(-c3cccc(C)c3)o2)cc1OC
inactive: growth inhibition [1] -11.4% | growth inhibition [2] 2.94% | viability increase [3] 1.15% | viability [4] 95.4% | viability [5] 84.4% | inhibition [6] 1.84% | RAM network inhibition [7] 7.99%

CCc1cc(C(=O)Cc2cnn(-c3ccccc3)c2)c(O)cc1O
inactive: growth inhibition [1] -6.31% | growth inhibition [2] -9.12% | viability increase [3] -2.95% | viability [4] 101% | viability [5] 99.1% | inhibition [6] 1.42% | RAM network inhibition [7] 3.54%

CSc1nnc(-c2ccco2)n1-c1ccccc1
inactive: growth inhibition [1] -6.73% | growth inhibition [2] 6.08% | viability increase [3] -0.4% | viability [4] 94.6% | viability [5] 90% | inhibition [6] 2.92% | RAM network inhibition [7] 5.77%

CCn1cc(SCC(N)=O)c2ccccc21
inactive: growth inhibition [1] -13.8% | growth inhibition [2] -17.4% | viability increase [3] 0.17% | viability [4] 99.1% | viability [5] 92.3% | inhibition [6] 1.14% | RAM network inhibition [7] 8.71%

CSc1cccc(NC(=O)CN2C(=O)c3ccccc3S2(=O)=O)c1
inactive: growth inhibition [1] -2.94% | growth inhibition [2] 3.68% | viability increase [3] -0.41% | viability [4] 106% | viability [5] 101% | inhibition [6] 0.095% | RAM network inhibition [7] 0.05%

COc1ccc(Cl)cc1S(=O)(=O)N1CCN(C)CC1
inactive: growth inhibition [1] 1.3% | growth inhibition [2] -7.12% | viability increase [3] -2.26% | viability [4] 100% | viability [5] 86.8% | inhibition [6] 1.67% | RAM network inhibition [7] 5.97%

Cc1onc(-c2ccccc2Cl)c1C(=O)NCCN1Cc2ccccc2C1=O
inactive: growth inhibition [1] -0.695% | growth inhibition [2] 4.3% | viability increase [3] -4.11% | viability [4] 102% | viability [5] 90.5% | inhibition [6] 0.375% | RAM network inhibition [7] 0.31%

CCOC(=O)C1CCCN(C(=O)c2ccco2)C1 (stereo not drawn)
inactive: growth inhibition [1] -11.6% | growth inhibition [2] -12.6% | viability increase [3] -3.01% | viability [4] 93.7% | viability [5] 102% | inhibition [6] 2.3% | RAM network inhibition [7] 0.62%

O=C(NCCN1CCOCC1)c1ccc(CS(=O)(=O)c2ccc(Br)cc2)o1
inactive: growth inhibition [1] 0.315% | growth inhibition [2] -7.27% | viability increase [3] -1.79% | viability [4] 99.5% | viability [5] 97.6% | inhibition [6] 1.31% | RAM network inhibition [7] 3.72%

From PubChem BioAssay
